Structures can show the parent of a compound that is named as a salt. Activity calls are given as the source filed them. The rule behind the calls is not given here.
Key:
[1] = Plasma clearance in non-fasted rat at 0.1 mg/kg, iv or 1 mg/kg, po administered through cassette dosing by LC/MS/MS analysis; assay type: ADME, organism-based; settings: in vivo
Method in brief: (§1)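 Cassette dosing to non-fasted rats, either 0.1 mg/kg iv or 1 mg/kg po. Blood was sampled after dosing and spun to plasma. Plasma was deproteinized and centrifuged, and compound levels in the supernatant were measured by LC/MS/MS.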

[2] = AUC in non-fasted rat at 1 mg/kg, po administered through cassette dosing by LC/MS/MS analysis; assay type: ADME, organism-based; settings: in vivo; method in brief: as §1
[3] = Oral bioavailability in non-fasted rat at 1 mg/kg administered through cassette dosing by LC/MS/MS analysis; assay type: ADME, organism-based; settings: in vivo; method in brief: as §1
Renin [4] = target: T1, Renin (Homo sapiens, UniProt P00797); assay: Inhibition of recombinant human preprorenin expressed in human 293F cells using angiotensinogen as substrate preincubated for 10 mins followed by substrate addition measured after 30 mins by ELISA
T1 sequence (P00797 whole entry): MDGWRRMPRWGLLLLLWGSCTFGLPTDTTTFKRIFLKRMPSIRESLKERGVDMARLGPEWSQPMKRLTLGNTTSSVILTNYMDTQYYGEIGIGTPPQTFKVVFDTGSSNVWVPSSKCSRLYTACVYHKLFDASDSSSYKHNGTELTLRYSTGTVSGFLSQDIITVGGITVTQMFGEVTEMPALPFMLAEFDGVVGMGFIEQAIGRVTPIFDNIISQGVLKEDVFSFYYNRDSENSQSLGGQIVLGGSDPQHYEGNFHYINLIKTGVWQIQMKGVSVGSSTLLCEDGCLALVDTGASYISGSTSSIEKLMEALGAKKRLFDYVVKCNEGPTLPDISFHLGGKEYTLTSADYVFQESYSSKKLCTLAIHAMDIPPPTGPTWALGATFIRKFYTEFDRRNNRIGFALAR

Renin [5] = target: T1, Renin; assay: Inhibition of renin in human plasma by radioimmunoassay; assay type: cell-free
[6] = Inhibition of pepsin (unknown origin); parameters: species or system Homo sapiens
Cathepsin D = Cathepsin D (Homo sapiens, UniProt P07339); assay: Inhibition of cathepsin D (unknown origin)
Rattus norvegicus [7] = assay: Antihypertensive activity in human angiotensinogen and renin double transgenic rat model assessed as reduction in systolic blood pressure at 3 mg/kg, po after 5 hrs by tail-cuff method; assay type: functional, organism-based
Method in brief: (§2)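 Male hAOPEN-hREN double transgenic rats, 5 weeks old. Drugs were dissolved in 0.5% methylcellulose and given orally; vehicle-dosed rats served as controls. Systolic pressure was read by tail-cuff before dosing and at 5 and 24 h after dosing.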

Rattus norvegicus [8] = assay: Antihypertensive activity in human angiotensinogen and renin double transgenic rat model assessed as reduction in systolic blood pressure at 10 mg/kg, po after 5 hrs by tail-cuff method; assay type: functional, organism-based; method in brief: as §2
Rattus norvegicus [9] = assay: Antihypertensive activity in human angiotensinogen and renin double transgenic rat model assessed as reduction in systolic blood pressure at 10 mg/kg, po after 24 hrs by tail-cuff method; assay type: functional, organism-based; method in brief: as §2
Rattus norvegicus [10] = assay: Antihypertensive activity in po dosed human angiotensinogen and renin double transgenic rat model assessed as reduction in systolic blood pressure after 5 to 24 hrs by tail-cuff method; assay type: functional, organism-based; method in brief: as §2
Rattus norvegicus [11] = assay: Antihypertensive activity in human angiotensinogen and renin double transgenic rat model assessed as reduction in systolic blood pressure at 75 mg/kg, po after 5 hrs by tail-cuff method; assay type: functional, organism-based; method in brief: as §2
Rattus norvegicus [12] = assay: Antihypertensive activity in human angiotensinogen and renin double transgenic rat model assessed as reduction in systolic blood pressure at 75 mg/kg, po after 24 hrs by tail-cuff method; assay type: functional, organism-based; method in brief: as §2

Cathepsin D, sequence (P07339 65-162 limits assumed): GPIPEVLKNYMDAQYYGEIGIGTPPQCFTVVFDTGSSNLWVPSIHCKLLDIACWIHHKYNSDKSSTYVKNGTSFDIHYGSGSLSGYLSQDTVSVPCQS
Cathepsin D, sequence (P07339 169-412 limits assumed): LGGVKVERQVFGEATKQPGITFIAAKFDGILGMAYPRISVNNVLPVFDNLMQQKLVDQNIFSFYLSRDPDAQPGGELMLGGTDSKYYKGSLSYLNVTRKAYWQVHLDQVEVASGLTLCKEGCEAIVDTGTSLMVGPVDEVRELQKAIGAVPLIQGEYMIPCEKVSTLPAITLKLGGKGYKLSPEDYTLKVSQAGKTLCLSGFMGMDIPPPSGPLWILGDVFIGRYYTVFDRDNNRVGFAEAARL

Structure (SMILES)	IC50 (Renin [4])	IC50 (Renin [5])	also measured
CCCCCCc1nc(C(C)(C)C)ncc1C(=O)N(CC(C)C)[C@@H]1CNC[C@H](C(=O)N2CCOCC2)C1	–	–	CL [1]: 40.12 mL/min/kg; AUC [2]: 20.9 ng·h/mL; F [3]: 5%
COC(=O)[C@@H]1CNC[C@H](N(CC(C)C)C(=O)c2cnc(C(C)(C)C)nc2NCc2ccco2)C1	1.2 nM	> 10 nM	–
COC(=O)[C@H]1CNC[C@@H](N(CC(C)C)C(=O)c2cnc(C(C)(C)C)nc2NCc2ccco2)C1 (racemic)	0.44 nM	1.4 nM	–
COCCCCn1c(C(=O)N(CC(C)C)[C@@H]2CNC[C@H](C(=O)N3CCOCC3)C2)nc2ccccc21 [IMARIKIREN HYDROCHLORIDE]	–	–	IC50 [6]: > 10000 nM; IC50 (Cathepsin D): > 10000 nM; Activity (Rattus norvegicus [7]): Active; Activity (Rattus norvegicus [8]): Active; Activity (Rattus norvegicus [9]): Active; Activity (Rattus norvegicus [10]): Dose-dependent effect
COCCCOc1cc(C[C@@H](C[C@H](N)[C@@H](O)C[C@H](C(=O)NCC(C)(C)C(N)=O)C(C)C)C(C)C)ccc1OC	–	–	Activity (Rattus norvegicus [11]): Active; Activity (Rattus norvegicus [12]): Active
COCCCNc1nc(C(C)(C)C)ncc1C(=O)N(CC(C)C)[C@@H]1CNC[C@H](C(=O)N2CCOCC2)C1	–	–	CL [1]: 92.32 mL/min/kg; F [3]: < 1%
CC(C)CN(C(=O)c1cnc(C(C)(C)C)nc1NCc1ccco1)[C@H]1CCCNC1	0.58 nM	4.6 nM	–
COC(=O)[C@@H]1CNC[C@@H](N(CC(C)C)C(=O)c2cnc(C(C)(C)C)nc2NCc2ccco2)C1 (relative stereo)	3.3 nM	10 nM	–

Second part, led by results:

IC50 (Renin [4])	IC50 (Renin [5])	Structure (SMILES)	also measured
1.4 nM	4.5 nM	COCCCNc1nc(C(C)(C)C)ncc1C(=O)N(CC(C)C)[C@@H]1CNC[C@H](C(N)=O)C1	–
2.6 nM	5.2 nM	COCCCNc1nc(C(C)(C)C)ncc1C(=O)N(CC(C)C)[C@@H]1CNC[C@H](C(=O)OC)C1	–
0.039 nM	0.35 nM	COC(=O)[C@H]1CNC[C@@H](N(CC(C)C)C(=O)c2cnc(C(C)(C)C)nc2NCc2ccco2)C1	–

From ChEMBL document CHEMBL3856290, “Discovery of TAK-272: A Novel, Potent, and Orally Active Renin Inhibitor” (ACS Med Chem Lett, 2016)
